The results in this text go back to ChEMBL document CHEMBL3603821, “Optimization of N-aryl-6-methoxy-1,2,3,4-tetrahydroquinolines as tubulin polymerization inhibitors” (Bioorg Med Chem, 2015).

SMILES strings stand for the structures. In brackets after ≈: the same amount, converted by molar mass.

One data set relates to A549. As to the kind of experiment: Antiproliferative activity against human A549 cells assessed as cell growth inhibition by SRB assay. It counts as functional. A digest of the protocol:
(§1)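 SRB assay in a human tumor cell line panel (A-549 lung, KB nasopharyngeal, P-glycoprotein-overexpressing KBvin, DU145 prostate).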
(In general: The SRB assay estimates cell density from bound dye.)

Data set [1] addresses T1, Tubulin (Homo sapiens) (UniProt P68371+Q9H4B7+P0DPH7+P68366+Q13509+Q71U36+P04350+Q3ZCM7+P07437+P68363+Q9BQE3+Q6PEY2+Q13885+Q9BVA1+Q9BUF5). As to the kind of experiment: Displacement of [3H]-colchicine from tubulin (unknown origin) at 5 uM after 10 mins. It counts as protein-complex assay. A digest of the protocol:
(§2)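 Radioligand binding competition: 1.0 μM tubulin incubated with 5.0 μM [3H]colchicine plus inhibitor at 5.0 or 1.0 μM for 10 min at 37 °C. At that point control binding is about 40–60% of maximum. Result is percent inhibition of colchicine binding ± SD.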
Background: Loss of bound radioactivity is the signal in a displacement assay; it reports binding, not function.

The test system of another data set is KB. Kind of data set: Antiproliferative activity against human KB cells assessed as cell growth inhibition by SRB assay. It counts as functional.
A further data set deals with Tubulin. As to the kind of experiment: Inhibition of tubulin (unknown origin) assembly pre-incubated for 15 mins before GTP addition measured after 20 mins by turbidimetry. Type of data set: protein-complex assay, Homo sapiens.
The next data set deals with DU-145. As to the kind of experiment: Antiproliferative activity against human DU145 cells assessed as cell growth inhibition by SRB assay. Type of data set: functional. A digest of the protocol: as §1
Data set [2] can be described thus: Antiproliferative activity against human vincristine-resistant KBVIN cells expressing P-glycoprotein assessed as cell growth inhibition by SRB assay. Type of data set: functional. The gist of the method: as §1
Data set [3] has as its target T1, Tubulin (Homo sapiens). Kind of data set: Displacement of [3H]-colchicine from tubulin (unknown origin) at 1 uM after 10 mins. Type of data set: protein-complex assay. A digest of the protocol: as §2
Data set [4] can be described thus: Aqueous solubility of the compound at pH 7.4 by HPLC-UV method. It counts as physicochemical. Conditions: buffer.
A short description of data set [5]: Octanol/water partition coefficient, log P of the compound after 24 hrs by HPLC analysis. It counts as physicochemical. A digest of the protocol: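 Log P measured at pH 7.4 with HPLC-UV on a C18 column (4.6 × 150 mm, 5 μm). Eluent MeOH/water 80:20 containing 0.04% ammonium acetate, run at 0.8 mL/min, with detection at 254 nm. Value given as mean ± SD of three separate experiments.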

Usually GI50 stands for the concentration at which growth is held to half of that of the control. Usually inhibition stands for the percentage by which the read-out fell short of the control. Usually IC50 stands for the concentration needed to halve the response being measured. A lower IC50 goes with greater potency. As for `COc1ccc2c(c1)CCCN2c1cncc2ccccc12`, the GI50 in the data set on A549 turned out to be 1.95 µM; in the data set on KB it was 1.48 µM; with DU-145 it was 0.92 µM; in [2], 1.54 µM. The same compound gave an inhibition on Tubulin (Homo sapiens) [1] of 39%. The compound also had an IC50 against Tubulin of 3.3 µM.

As to `COc1ccc2c(c1)CCCN2c1ncnc2[nH]cnc12`, the GI50 (with A549; in the data set on KB; in the data set on DU-145; in [2]) was above 35 µM each time.

Turning to `COc1ccc2c(c1)CCCN2c1ncnc2ccccc12`, the inhibition is 69% on Tubulin (Homo sapiens) [3] and 91% at Tubulin (Homo sapiens) [1]. Moreover, the GI50 was 0.018 µM in the data set on A549, 0.014 µM with KB and 0.019 µM in [2]. Also, inhibition against Tubulin was half-maximal at 1.3 µM (IC50).

In the case of `COc1ccc2c(c1)CCCN2c1nccc2ccccc12`, the GI50 worked out at 2.08 µM in the data set on A549, 1.72 µM with KB, 1.47 µM in the data set with DU-145 and 1.64 µM in data set [2]. This compound also gave an inhibition on Tubulin (Homo sapiens) [1] of 37%. This compound also came in with an IC50 against Tubulin of 2.6 µM.

In the case of `COc1ccc2c(c1)CCCN2c1nc(NC2CCCC2)nc2ccccc12`, the GI50 is 1.34 µM in the data set with A549, 1.19 µM in the data set with KB, 1.29 µM in the data set on DU-145 and 1.42 µM in data set [2]. The inhibition at Tubulin (Homo sapiens) [1] is 29%. In addition, the IC50 on Tubulin came out at 5.7 µM.

For `COc1ccc2c(c1)CCCN2c1ccnc2ccccc12`, the GI50 was determined as 0.2 µM in the data set on A549, 0.16 µM with KB, 0.18 µM with DU-145 and 0.18 µM in data set [2].

Consider `COc1ccc2c(c1)CCCN2c1nc(OC)nc2ccccc12`, for which the GI50 amounted to 0.024 µM in the data set with A549, 0.026 µM with KB, 0.021 µM in the data set on DU-145 and 0.03 µM in data set [2].

For `CC(=O)O[C@H]1C(=O)[C@@]2(C)[C@H]([C@H](OC(=O)c3ccccc3)[C@]3(O)C[C@H](OC(=O)[C@H](O)[C@@H](NC(=O)c4ccccc4)c4ccccc4)C(C)=C1C3(C)C)[C@]1(OC(C)=O)CO[C@@H]1C[C@@H]2O` [PACLITAXEL], the GI50 in the data set with A549 amounted to 0.0076 µM; with KB, 0.0064 µM; in the data set with DU-145, 0.006 µM; in data set [2], 1.21 µM.

`COc1ccc(/C=C\c2cc(OC)c(OC)c(OC)c2)cc1O` [COMBRETASTATIN A4]: the GI50 amounted to 0.0841 µM with A549, 0.0036 µM in the data set with KB and 0.0012 µM in [2].

One may read the solubility as the dissolved amount per volume that the medium holds. Lower therefore signals a poorly soluble substance. One may read the logP as a log measure of how a compound divides between an organic and an aqueous phase. A high value points to higher lipophilicity. Take `COc1ccc2c(c1)CCCN2c1nc(NCCCO)nc2ccccc12`: the inhibition at Tubulin (Homo sapiens) [3] is 49%; at Tubulin (Homo sapiens) [1] it was 78%. The GI50 worked out at 0.016 µM in the data set with A549, 0.018 µM in the data set on KB, 0.02 µM with DU-145 and 0.019 µM in [2]. Also, the solubility in data set [4] amounted to 75.6 µg/mL (≈ 207 µM). Besides, on Tubulin, the IC50 was found to be 0.85 µM. Further, the logP in [5] amounted to 3.43.

As for `COc1ccc2c(c1)CCCN2c1nc(N)nc2[nH]cnc12`, the GI50 with A549 was found to be 19.4 µM; in the data set with KB it was 17.5 µM; in the data set with DU-145 it was 18 µM; in data set [2] it was 18.9 µM.

Consider `COc1ccc2c(c1)CCCN2c1nc(NC2CC2)nc2ccccc12`, for which the inhibition at Tubulin (Homo sapiens) [3] was found to be 56%; at Tubulin (Homo sapiens) [1], 89%. Further, the GI50 came to 0.016 µM in the data set with A549, 0.013 µM in the data set on KB and 0.016 µM in the data set on DU-145. For the same compound, in data set [4], the solubility was determined as 2.55 µg/mL (≈ 7.36 µM). This compound also came in with an IC50 against Tubulin of 1.3 µM. Besides, the logP in [5] stood at 4.13.

In the case of `COc1ccc2c(c1)CCCN2c1cccc2cccnc12`, the 50% growth inhibitory concentration (GI50) amounted to 12.1 µM in the data set on A549, 16.2 µM in the data set with KB, 12.8 µM in the data set with DU-145 and 8.71 µM in data set [2]. For the same compound, on Tubulin, the IC50 is above 20 µM.

As to `COc1ccc2c(c1)CCCN2c1nc(F)nc2[nH]cnc12`, the 50% growth inhibitory concentration (GI50) was 23.6 µM in the data set with A549, above 33 µM in the data set on KB, 25.5 µM with DU-145 and 27.1 µM in data set [2].

Turning to `COc1ccc2c(c1)CCCN2c1nc(N(C)C)nc2ccccc12`, the GI50 in the data set with A549 stood at 0.17 µM; in the data set with KB, 0.14 µM; with DU-145 it was 0.15 µM; in data set [2] it was 0.2 µM.
